# Screens (PubChem)
# Cav3 T inh: human Cav3.2 channel inhibition, primary screen; O95180; actives 4% (n = 100,000); Cav3.2-expressing cells, Fluo-4 calcium fluorescence FDSS; active compounds read low; B-score at 10 µM;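 active means single-dose well whose peak fluorescence ratio is a statistical outlier from its plate by either plate-standardised score or position-corrected B-score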
# E coli WT exp: E. coli BW25113 growth inhibition, expanded screen. OD600 absorbance. growth inhibition, % at 100 µM. actives 0.15% (n = 98,000). AID 710;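 active means growth inhibition above about 50% at one test dose, limit read from the data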;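 further: growth measured after 20 h incubation at 37 °C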
# PTK2B oligo ant: Pyk2 (human) oligomerization antagonism | Q293 cells, Pyk2 FERM NanoBiT luminescence; active compounds read low | z-score (the deposit names both 25 µM and 10 µM) | actives 0.83% (n = 99,000);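 active means Z-score of -3 or lower, scaled per plate to the spread of control and sample wells; inactive means z-score above -3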;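 further: negative z-score means lost luminescence so less FERM oligomerization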
# PostGolgi yeast: growth inhibition of a yeast mutant, post-Golgi transport screen; post-Golgi transport phenotypic cell assay; inhibition, % at 10 µM; actives 0.9% (n = 98,000);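 further: yeast cells grown in 1536-well plates; yeast grown about 18 h at 30C before absorbance read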
# Ecoli tolC: E. coli tolC mutant growth inhibition; AID 573; actives 2.2% (n = 65,000); growth inhibition, % at 10 µM (by protocol); E. coli BW25113 tolC mutant growth, OD615;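 active means growth inhibition at or above a cutoff equal to the mean over every tested compound plus 3 SD, cut at about 60% in these data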;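 further: growth measured after 20 h incubation at 37 °C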
#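 Material: E. coli BW25113 ΔtolC::kan, tolC deletion mutant strain. Measure: percent growth inhibition. Schedule: 37 °C, 20 h exposure. Doses: single-point testing at 10 µM. Signal: A615 absorbance measurement. Buffer or medium: kanamycin-containing LB broth (50 µg/mL).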
# PostGolgi ctrl: yeast control strain growth, post-Golgi counter-screen. efflux-deficient yeast background strain, growth absorbance A615, 16 h. actives 5% (n = 98,000). inhibition, % at 10 µM. AID 738
# * marks the source's active call; other numbers are inactive results; x = no result given. A selection: hits, their analogues and other compounds. The true share with any hit is near 8.7%. Unless noted, no stated cut-off is given here; in the data, active means inhibition above about 30%; inactive means the rest.
SMILES,Cav3 T inh,E coli WT exp,PTK2B oligo ant,PostGolgi yeast,Ecoli tolC,PostGolgi ctrl
O=C(Nc1ccccc1Cl)c1ccccc1Oc1ccc(C(F)(F)F)cc1[N+](=O)[O-],x,-18,-2.7,-1,x,54*
Cc1cc(C)c(C)c(S(=O)(=O)N2C(=S)NC(=O)C2C(C)C)c1C (configuration not stated),-0.99,11,-0.31,8,x,44*
O=C(OCC(=O)N1CCN(C(=O)c2ccco2)CC1)c1cc(=O)c2ccccc2o1,0.05,4,-0.39,-4,-11,9
CCCCCCNC(=O)C(C#N)c1nc2ccccc2nc1N1CCCC1 (configuration not stated),-7.1*,-7,-0.14,-1,-11,9
O=C(c1cc(-c2cccs2)on1)N1CCN(c2ccccc2)CC1,x,-9,0.52,5,56,14
CCOC(=O)c1c(NC(=O)CSc2nnnn2C)sc(C)c1-c1ccc(C)cc1,-4.5*,-20,-4.2*,10,41,27
Cc1cc(-n2c(C)cc(C(=O)CSc3ncnc4ccccc34)c2C)no1,-0.34,-6,0.47,0,12,40*
N=c1c2c(-c3ccccc3)c(-c3ccccc3)n(Cc3ccco3)c2ncn1Cc1ccco1,-9.3*,18,-2.1,91*,64*,48*
COc1ccc(Cn2nc(C)n(N(C)c3ncc(C(F)(F)F)cc3Cl)c2=O)cc1,-2.4,7,-0.28,-3,x,6
CC(Sc1nnc(-c2ccc(Cl)cc2Cl)n1Cc1ccccc1)C(=O)Nc1nccs1 (configuration not stated),-8.2*,-11,-1.8,0,x,12
CNS(=O)(=O)c1cccc(C(=O)OCC(=O)N2CCc3ccccc3C2)c1,0.42,-2,1.6,-8,x,3
COc1ccc(-c2nnc(SC(C)C(=O)Nc3cccc(Cl)c3)o2)cc1 (configuration not stated),-2.6,-9,2.2,5,59,18
COc1cccc(-c2nn(-c3ccccc3)cc2C(=O)n2nnc3ccccc32)c1,-0.57,-13,-0.36,-3,x,12
CCCOCCOC(=O)C1=C(C)NC(=O)NC1c1cc(Cl)c(O)c(OC)c1 (configuration not stated),0.48,-1,-0.34,3,3,5
Cc1nnc(C)n1/N=C/c1cc(Br)ccc1O,-0.66,8,0.11,3,-10,-1
CC(C)(C)OC(=O)N1CCCC(C(=O)CC#N)C1 (configuration not stated),0.051,-4,-0.25,3,-2,1
N#CC(C(=O)OC1CCCCC1)c1nc2ccccc2nc1N1CCCCC1 (configuration not stated),-1.3,-23,x,7,18,12
O=C(NC1CCCCC1)C(c1cccs1)N(C(=O)c1ccco1)c1ccc2c(c1)OCCO2 (configuration not stated),-1.6,x,-1.7,x,x,x
CCOc1ccc(S(=O)(=O)Nc2ccccc2C(=O)Nc2ccccc2N2CCOCC2)cc1,-1.7,-8,-3.1*,3,27,34*
CC(C)Sc1nc2c(c(=O)n1C)SC(C)C2 (configuration not stated),0.24,5,x,-7,12,10
Cc1c(C(=O)Nc2ccncc2)sc2nc(-c3ccccc3)cn12,0.33,-18,x,5,2,4
CCCCCCn1c2c(c(=N)c3c1CCC3)CCC2,-1.5,24,-0.39,-6,90*,17
CCN1C(=O)N[C@@H](c2ccco2)C(C(=O)OC)=C1C,-2.4,x,x,x,x,x
CC(C)Nc1nc2n(c(=O)n1)CCN2C(C)C,0.82,-3,-1,3,-7,3
OC1(c2cccc(C(F)(F)F)c2)CCN(Cc2nnnn2CCc2ccccc2)CC1,-5.6*,x,-2,x,x,x
SMILES,Cav3 T inh,E coli WT exp,PTK2B oligo ant,PostGolgi yeast,Ecoli tolC,PostGolgi ctrl
CCSc1nnc(NC(=O)c2nc(-c3ccccc3)n(-c3ccccc3)n2)s1,-1.4,-8,-2.9,2,78*,16
Cc1c(-c2nc(N)nc(Nc3ccc(F)cc3)n2)oc2ccccc12,-0.66,-8,-1.6,7,-2,40*
CC(Sc1ccc(Cl)cc1)C(=O)Nc1ccc2c(c1)OCO2 (configuration not stated),-5.8*,x,0.5,x,x,x
CC[C@H](C)[C@@H](NC(=O)O[C@@H]1C(=O)c2cc(Br)ccc2O[C@H]1c1ccc2c(c1)OCO2)C(=O)OC,-1.1,x,x,x,x,x
Cc1ccc(OC(F)F)c(NC(=O)Nc2cccc(C(F)(F)F)c2)c1,0.055,2,-2.2,-2,x,56*
CCOC(=O)Cn1nnnc1CN(Cc1ccc(OC)cc1)Cc1cc2cc(CC)ccc2[nH]c1=O,-5.4*,2,0.44,-6,55,8
Cc1ccc(OCCCn2c(CO)nc3ccccc32)cc1,-1.2,9,0.7,37*,38,7
